Experimental data reported in ChEMBL document CHEMBL1123757, “Selective thromboxane synthetase inhibitors and antihypertensive agents. New derivatives of 4-hydrazino-5H-pyridazino[4,5-b]indole, 4-hydrazinopyridazino[4,5-a]indole, and related compounds” (J Med Chem, 1987).

Legend:
[1] = test system: Rattus norvegicus; assay: Antihypertensive activity in spontaneously hypertensive rats (SHR) measured by percentage fall in arterial pressure (AP) at 25 mg/kg administered intraperitoneally at 3 h;No significance; assay type: functional, organism-based; parameters: dose 25 mg/kg; conditions: Artery
In short: (§1)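 Unanesthetized Okamoto-strain SHR, male and female, 8 weeks old, 300–350 g, systolic pressure ≥190 mmHg, heart rate 400–650 beats/min; five animals per dose. Given ip at 2.5 mL/kg, dissolved or suspended in normal saline or saline with 0.2% (carboxymethyl)cellulose and 1.0% Tween 80. Tail AP and CR recorded by mechanical transduction at set times; reported as percentage fall from control.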

[2] = test system: Rattus norvegicus; assay: Antihypertensive activity in spontaneously hypertensive rats (SHR) measured by percentage fall in cardiac rhythm (CR) at 25 mg/kg administered intraperitoneally at 3 h;No significance; assay type: functional, organism-based; parameters: dose 25 mg/kg; conditions: Heart
In short: (§2)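 Conscious SHR (Okamoto strain), 8 weeks old, male and female, 300–350 g, systolic BP ≥190 mmHg, CR 400–650 beats/min. Given ip or po at 2.5 mL/kg in normal saline or saline with 0.2% (carboxymethyl)cellulose and 1.0% Tween 80. Tail AP and CR recorded by mechanical transduction at 1, 3, 5 and 24 h, five animals per dose. Effect expressed as % fall versus control.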

[3] = test system: Rattus norvegicus; assay: Antihypertensive activity in spontaneously hypertensive rats (SHR) measured by percentage fall in arterial pressure (AP) at 25 mg/kg administered intraperitoneally at 1 h;No significance; assay type: functional, organism-based; parameters: dose 25 mg/kg; conditions: Artery; in short: as §1
[4] = test system: Rattus norvegicus; assay: Antihypertensive activity in spontaneously hypertensive rats (SHR) measured by percentage fall in cardiac rhythm (CR) at 25 mg/kg administered intraperitoneally at 24 h;No significance; assay type: functional, organism-based; parameters: dose 25 mg/kg; conditions: Heart; in short: as §1
[5] = test system: Rattus norvegicus; assay: Antihypertensive activity in spontaneously hypertensive rats (SHR) measured by percentage fall in cardiac rhythm (CR) at 25 mg/kg administered intraperitoneally at 5 h;No significance; assay type: functional, organism-based; parameters: dose 25 mg/kg; conditions: Heart; in short: as §2
[6] = species on record: Homo sapiens; assay: In vitro inhibition of platelet aggregation induced by AA (PRP incubated for 60 minutes at 37 degree C) at 10e-5 M;NS means no significance; assay type: functional
In short: (§3)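 Human venous blood anticoagulated with 3.8% sodium citrate (1:9). PRP from centrifugation at 800 rpm for 10 min at room temperature. Count adjusted with PPP to […]. Compound in saline with 10% ethylene glycol is added to PRP and incubated at 37 °C before the agonist. Agonists: ADP 2×10^-5 M, AA 0.6 mM, PGH2 2.8 μM, adrenaline 0.6 μM. Born absorbance aggregometry; n = 5.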

[7] = test system: Rattus norvegicus; assay: Antihypertensive activity in spontaneously hypertensive rats (SHR) measured by percentage fall in arterial pressure (AP) at 25 mg/kg administered intraperitoneally at 24 h;No significance; assay type: functional, organism-based; parameters: dose 25 mg/kg; conditions: Artery; in short: as §1
[8] = test system: Rattus norvegicus; assay: Antihypertensive activity in spontaneously hypertensive rats (SHR) measured by percentage fall in cardiac rhythm (CR) at 25 mg/kg administered intraperitoneally at 1 h; assay type: functional, Heart; conditions: route intraperitoneal; in short: as §1
[9] = test system: Rattus norvegicus; assay: Antihypertensive activity in spontaneously hypertensive rats (SHR) measured by percentage fall in arterial pressure (AP) at 25 mg/kg administered intraperitoneally at 5 h;No significance; assay type: functional, organism-based; parameters: dose 25 mg/kg; conditions: Artery; in short: as §1
[10] = species on record: Homo sapiens; assay: In vitro inhibition of platelet aggregation induced by ADP-II (PRP incubated for 60 minutes at 37 degree C) at 10e-5 M; assay type: functional; conditions: 1 h; in short: as §3
[11] = species on record: Homo sapiens; assay: In vitro inhibition of platelet aggregation induced by […] (PRP incubated for 5 minutes at 37 degree C) at 10e-5 M;NS means no significance; assay type: functional
[12] = species on record: Homo sapiens; assay: In vitro inhibition of platelet aggregation induced by ADP-II (PRP incubated for 5 minutes at 37 degree C) at 10e-5 M;No significance; assay type: functional; in short: as §3

CCOc1ccc2[nH]c3c(O)nncc3c2c1
inactive: inhibition [1] No significant values | Decrease in CR [2] No significant values | Decrease in AP [3] No significant values | Decrease in CR [4] No significant values | Decrease in AP [5] No significant values | inhibition [6] No significant values | Decrease in AP [7] No significant values | Decrease in CR [9] No significant values | inhibition [11] no significance | inhibition [12] No significant values
100%: inhibition at 10 µM [10]
6%: Decrease in CR [8]
